In one test the target is Mu-type opioid receptor (Homo sapiens, UniProt P35372). As to the kind of experiment: Displacement of [125I]IOXY from human recombinant mu opioid receptor expressed in CHO cells. An outline of the steps:
(§1)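 Radioligand displacement run in CHO cells stably transfected to express the μ-, δ- or κ-opioid receptor, each receptor in its own line. The method follows the authors' earlier procedure. Each value comes from n=3 determinations.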

Test [1] has as its target Delta-type opioid receptor (Homo sapiens, UniProt P41143). Briefly: Displacement of [125I]IOXY from human recombinant delta opioid receptor expressed in CHO cells. The gist of the method: as §1
In test [2] the target is Kappa-type opioid receptor (Homo sapiens, UniProt P41145). Briefly: Displacement of [125I]IOXY from human recombinant kappa opioid receptor expressed in CHO cells. The gist of the method:
as §1

Structures are written as SMILES. Where only a bound is given, the exact number is not on record here.

Delta-type opioid receptor, sequence (P41143 whole entry): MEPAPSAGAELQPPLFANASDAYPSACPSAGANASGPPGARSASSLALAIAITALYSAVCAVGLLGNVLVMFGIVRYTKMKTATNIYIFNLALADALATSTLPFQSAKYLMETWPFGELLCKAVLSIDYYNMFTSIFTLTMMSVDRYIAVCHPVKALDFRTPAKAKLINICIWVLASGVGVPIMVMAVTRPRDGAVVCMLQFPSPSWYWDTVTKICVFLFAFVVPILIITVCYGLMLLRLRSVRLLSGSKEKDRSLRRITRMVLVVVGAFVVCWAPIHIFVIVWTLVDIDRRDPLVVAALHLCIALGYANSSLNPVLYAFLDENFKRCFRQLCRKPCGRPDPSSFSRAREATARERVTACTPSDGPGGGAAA
Kappa-type opioid receptor, sequence (P41145 whole entry): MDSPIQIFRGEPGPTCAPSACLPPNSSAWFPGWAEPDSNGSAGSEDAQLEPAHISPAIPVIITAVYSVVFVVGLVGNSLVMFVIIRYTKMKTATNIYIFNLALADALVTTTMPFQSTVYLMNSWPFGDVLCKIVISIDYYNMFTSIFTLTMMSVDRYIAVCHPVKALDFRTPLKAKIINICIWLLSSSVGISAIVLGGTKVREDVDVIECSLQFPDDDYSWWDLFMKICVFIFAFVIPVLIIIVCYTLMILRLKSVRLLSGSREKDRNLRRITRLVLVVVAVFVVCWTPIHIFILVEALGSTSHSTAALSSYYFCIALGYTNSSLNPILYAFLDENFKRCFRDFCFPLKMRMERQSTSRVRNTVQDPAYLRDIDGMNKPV
Mu-type opioid receptor, sequence (P35372 whole entry): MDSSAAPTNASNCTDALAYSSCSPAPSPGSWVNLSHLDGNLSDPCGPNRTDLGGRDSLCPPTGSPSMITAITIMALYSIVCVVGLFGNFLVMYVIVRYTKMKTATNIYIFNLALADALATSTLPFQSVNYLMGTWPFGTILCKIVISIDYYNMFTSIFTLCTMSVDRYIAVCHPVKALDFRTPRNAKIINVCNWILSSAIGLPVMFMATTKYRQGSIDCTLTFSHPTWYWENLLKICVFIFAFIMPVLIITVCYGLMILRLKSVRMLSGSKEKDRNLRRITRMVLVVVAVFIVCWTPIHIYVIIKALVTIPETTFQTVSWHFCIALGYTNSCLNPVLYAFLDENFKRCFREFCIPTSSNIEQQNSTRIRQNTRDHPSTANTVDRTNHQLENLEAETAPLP

In the case of `CN1CC[C@@]23C[C@@H]1CC[C@H]2Oc1ccc(O)cc13` [(4R*,6aS*,11bR*)-2,3,4,5,6,6a-Hexahydro-3-methyl-1H-4,11bmethanobenzofuro[3,2-d]azocine-10-ol], the Ki (at Mu-type opioid receptor; in test [1]) was more than 10 µM throughout.

For the compound `CN1C[C@@H]2Oc3ccc(O)cc3[C@@]23CCC[C@@H]1C3` [(3R*,6aS*,11aR*)-1,3,4,5,6,11a-Hexahydro-2-methyl-2H-3,6a-methanobenzofuro[2,3-c]azocin-8-ol], the Ki in test [2] was found to be 0.62 µM; in test [1], 2.78 µM.

On to `Oc1ccc2c(c1)[C@@]13CCN(CCc4ccccc4)[C@@H](CC[C@H]1O2)C3` [(4R*,6aS*,11bR*)-2,3,4,5,6,6a-Hexahydro-3-phenethyl-1H-4,11b-methanobenzofuro[3,2-d]azocine-10-ol], for which the values for the Ki (in test [2]; on Mu-type opioid receptor; in test [1]) were 0.078 µM, 0.74 µM and 4.76 µM, respectively.

Turning to `Oc1cccc2c1O[C@@H]1CC[C@H]3C[C@@]21CCN3CCc1ccccc1` [(4R*,6aS*,11bR*)-2,3,4,5,6,6a-Hexahydro-3-phenethyl-1H-4,11b-methanobenzofuro[3,2-d]azocine-8-ol], the figures for the Ki (in test [2]; at Mu-type opioid receptor; in test [1]) were 0.026 µM, 0.19 µM and 3.71 µM, respectively.

For `CN1C[C@@H]2Oc3c(O)cccc3[C@@]23CCC[C@@H]1C3` [(3R*,6aS*,11aR*)-1,3,4,5,6,11a-Hexahydro-2-methyl-2H-3,6amethanobenzofuro[2,3-c]azocin-10-ol], the inhibitory constant (Ki) is 4.82 µM in test [2] and 3.43 µM in test [1].

In the case of `Oc1cccc2c1O[C@H]1CN(CCc3ccccc3)[C@@H]3CCC[C@]21C3` [(3R*,6aS*,11aR*)-1,3,4,5,6,11a-Hexahydro-2-phenethyl-2H-3,6a-methanobenzofuro [2,3-c]azocin-10-ol], the Ki was determined as 0.2 µM in test [2], 0.56 µM on Mu-type opioid receptor and 2.84 µM in test [1].

Consider `CN1CC[C@@]23C[C@@H]1CC[C@H]2Oc1c(O)cccc13` [(4R*,6aS*,11bR*)-2,3,4,5,6,6a-Hexahydro-3-methyl-1H-4,11b-methanobenzofuro[3,2-d]azocine-8-ol], for which the figures for the Ki (in test [2]; at Mu-type opioid receptor) were 0.91 µM and 3.21 µM, respectively.

The record behind these values is BindingDB's records for doi:10.1021/jm800913d (National Institute On Drug Abuse, 2008).
